Calls of active or inactive are those of the source. The rule behind the calls is not given here.
What was measured:
Mus musculus [1] = species: Mus musculus; assay: Protection index, ratio of TD50 for CD1 albino mouse to ED50 for protection against maximal electroshock-induced seizures in CD1 albino mouse
How it was run: (§1)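 Quantitation in male CD-1 mice dosed ip at the previously estimated time of peak effect. Seizures were induced by MES or by sc pentylenetetrazole 85 mg/kg; rotarod at 10 rpm assessed motor impairment. Groups of six, at least three doses giving 10-90% effect.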

Rattus norvegicus = species: Rattus norvegicus; assay: Displacement of [3H]BTX from voltage-sensitive Na+ channel site 2 in rat cerebral cortex synaptoneurosomes at 100 uM after 60 mins by liquid scintillation spectroscopic analysis; assay type: tissue-based
How it was run: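 Cerebral cortex synaptoneurosomes from rat, tested at 100 µM for inhibition of specific [3H]BTX binding to the voltage-sensitive Na+ channel site 2. Reported as % inhibition of control specific binding; run commercially.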

Mus musculus [2] = assay: Anticonvulsant activity in CD1 albino mouse assessed as protection against subcutaneous pentylenetetrazole-induced seizures at 300 mg/kg, ip after 0.5 hrs; assay type: functional, organism-based
How it was run: (§2)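 Male CD-1 mice (16-26 g), compounds ip in 0.5% methylcellulose/water at 30, 100 or 300 mg/kg, 3-4 per group. At 0.5 or 4 h, pentylenetetrazole 85 mg/kg was injected sc. Protection was absence of clonic convulsions (at least 5 s) over a 30 min observation. Minimum active dose recorded.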

Mus musculus [3] = assay: Anticonvulsant activity in ip dosed CD1 albino mouse assessed as protection against 32 mA-current- for 3 secs induced seizure by 6Hz psychomotor seizure test; assay type: functional
How it was run: (§3)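 6-Hz corneal stimulation at 32 mA (6 Hz, 3 s) in male CD-1 mice dosed ip. Groups of six received several doses until at least three points fell between 10 and 90% protection. […] PI = TD50/ED50 (rotarod).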

Mus musculus [4] = assay: Anticonvulsant activity in CD1 albino mouse assessed as protection against maximal electroshock-induced seizures at 100 to 300 mg/kg, ip after 0.5 hrs; assay type: functional; settings: read-out: MED
Mus musculus [5] = assay: Anticonvulsant activity in ip dosed CD1 albino mouse assessed as protection against maximal electroshock-induced seizures; assay type: functional
Mus musculus [6] = assay: Local anesthetic activity in CD1 albino mouse assessed prolongation of time reaction at 2 % concentration after 20 secs by tail immersion test relative to vehicle control; assay type: functional
How it was run: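 Compound at 1 or 2% in 0.5% methylcellulose, injected sc (0.2 ml) about 1 cm from the tail root of male CD-1 mice. After 15 min, the distal 3 cm of the tail was immersed in 50 ± 0.5 °C water and withdrawal time measured, cut off at 20 s. n=8; mean ± SEM; % prolongation relative to vehicle.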

Mus musculus [7] = assay: Antinociceptive activity in CD1 albino mouse assessed as reduction of formalin-induced licking response in inflammatory phase at 70.08 mg/kg, ip preincubated for 30 mins measured after 15 to 20 mins; assay type: functional; parameters: scale not given: the % may be the effect or the level left
Mus musculus [8] = assay: Anticonvulsant activity in ip dosed CD1 albino mouse assessed as time to peak effect by 6Hz psychomotor seizure test; assay type: functional; how it was run: as §3
Mus musculus [9] = assay: Anticonvulsant activity in CD1 albino mouse assessed as protection against maximal electroshock-induced seizures at 100 to 300 mg/kg, ip after 4 hrs; assay type: functional; settings: read-out: MED
Mus musculus [10] = assay: Antinociceptive activity in CD1 albino mouse assessed as reduction of formalin-induced licking response in neurogenic phase at 70.08 mg/kg, ip preincubated for 30 mins measured after 5 mins; assay type: functional; parameters: scale not given: the % may be the effect or the level left
Mus musculus [11] = assay: Neurotoxicity in CD1 albino mouse assessed as acute motor impairment at 100 to 300 mg/kg, ip after 0.5 hrs by rotarod test; assay type: toxicity, organism-based; settings: in vivo
How it was run: (§4)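 Male CD-1 mice given 30, 100 or 300 mg/kg ip in 0.5% methylcellulose, tested at 0.5 and 4 h. Motor impairment was scored as failure to keep balance for at least 1 min on a rod rotating at 10 rpm. Minimum dose causing impairment reported.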

Mus musculus [12] = species: Mus musculus; assay: Protection index, ratio of TD50 for CD1 albino mouse to ED50 for protection against 32 mA-current- for 3 secs induced seizure in CD1 albino mouse by 6Hz psychomotor seizure test; how it was run: as §3
Mus musculus [13] = assay: Antinociceptive activity in CD1 albino mouse assessed as reduction of formalin-induced licking response in inflammatory phase at 70.08 mg/kg, ip preincubated for 30 mins measured after 25 to 30 mins; assay type: functional; parameters: scale not given: the % may be the effect or the level left
Mus musculus [14] = assay: Anticonvulsant activity in ip dosed CD1 albino mouse assessed as time to peak effect; assay type: functional; how it was run: as §1
[15] = Neurotoxicity in ip dosed CD1 albino mouse assessed as acute motor impairment by rotarod test; assay type: toxicity, organism-based; settings: in vivo; how it was run: as §1
Mus musculus [16] = assay: Neurotoxicity in CD1 albino mouse assessed as acute motor impairment at 300 mg/kg, ip after 4 hrs by rotarod test; assay type: toxicity, organism-based; settings: in vivo; how it was run: as §4
Mus musculus [17] = assay: Anticonvulsant activity in CD1 albino mouse assessed as protection against subcutaneous pentylenetetrazole-induced seizures at 300 mg/kg, ip after 4 hrs; assay type: functional, organism-based; how it was run: as §2
Mus musculus [18] = assay: Anticonvulsant activity in CD1 mouse assessed as protection against 32 mA-current- for 3 secs induced seizure at 100 mg/kg, ip after 0.5 hrs by 6Hz psychomotor seizure test; assay type: functional
How it was run: (§5)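 Male CD-1 mice given 100 mg/kg ip in 0.5% methylcellulose, four per time point. Corneal stimulation at 32 mA, 0.2 ms monopolar rectangular pulses at 6 Hz for 3 s, from a constant-current device. A mouse was protected if it resumed normal exploratory behavior within 10 s. Reported as number protected over number tested.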

Mus musculus [19] = assay: Anticonvulsant activity in CD1 mouse assessed as protection against 32 mA-current- for 3 secs induced seizure at 100 mg/kg, ip after 0.25 hrs by 6Hz psychomotor seizure test; assay type: functional; how it was run: as §5
Mus musculus [20] = assay: Antinociceptive activity in CD1 albino mouse assessed as reduction of formalin-induced licking response in inflammatory phase at 69.05 mg/kg, ip preincubated for 30 mins measured after 15 to 20 mins; assay type: functional; parameters: scale not given: the % may be the effect or the level left
Mus musculus [21] = assay: Anticonvulsant activity in CD1 albino mouse assessed as protection against maximal electroshock-induced seizures at 300 mg/kg, ip after 4 hrs; assay type: functional, organism-based
Mus musculus [22] = assay: Anticonvulsant activity in CD1 mouse assessed as protection against 32 mA-current- for 3 secs induced seizure at 100 mg/kg, ip after 2 hrs by 6Hz psychomotor seizure test; assay type: functional, organism-based; how it was run: as §5
Mus musculus [23] = assay: Antinociceptive activity in CD1 albino mouse assessed as reduction of formalin-induced licking response in neurogenic phase at 69.05 mg/kg, ip preincubated for 30 mins measured after 25 to 30 mins; assay type: functional; parameters: scale not given: the % may be the effect or the level left
Mus musculus [24] = assay: Anticonvulsant activity in CD1 albino mouse assessed as protection against subcutaneous pentylenetetrazole-induced seizures at 100 to 300 mg/kg, ip after 0.5 hrs; assay type: functional; settings: CD1, 0.5 h, read-out: MED; how it was run: as §2
Mus musculus [25] = assay: Antinociceptive activity in CD1 albino mouse assessed as reduction of formalin-induced licking response in neurogenic phase at 69.05 mg/kg, ip preincubated for 30 mins measured after 5 mins; assay type: functional, organism-based
Mus musculus [26] = assay: Protection index, ratio of TD50 for CD1 albino mouse to ED50 for protection against subcutaneous pentylenetetrazole-induced seizures in CD1 albino mouse; how it was run: as §1
Mus musculus [27] = assay: Anticonvulsant activity in ip dosed CD1 albino mouse assessed as protection against subcutaneous pentylenetetrazole-induced seizures; assay type: functional; how it was run: as §1
Mus musculus [28] = assay: Antinociceptive activity in CD1 albino mouse assessed as reduction of formalin-induced licking response in inflammatory phase at 82.74 mg/kg, ip preincubated for 30 mins measured after 15 to 20 mins; assay type: functional; parameters: scale not given: the % may be the effect or the level left
Mus musculus [29] = assay: Neurotoxicity in CD1 albino mouse assessed as acute motor impairment at 300 mg/kg, ip measured after 0.5 hrs by rotarod test; assay type: toxicity, organism-based; settings: in vivo; how it was run: as §4
Mus musculus [30] = assay: Antinociceptive activity in CD1 albino mouse assessed as reduction of formalin-induced licking response in inflammatory phase at 82.74 mg/kg, ip preincubated for 30 mins measured after 25 to 30 mins; assay type: functional; parameters: scale not given: the % may be the effect or the level left
Mus musculus [31] = assay: Antinociceptive activity in CD1 albino mouse assessed as reduction of formalin-induced licking response in inflammatory phase at 82.74 mg/kg, ip preincubated for 30 mins measured after 20 to 25 mins; assay type: functional; parameters: scale not given: the % may be the effect or the level left
Mus musculus [32] = assay: Antinociceptive activity in CD1 albino mouse assessed as reduction of formalin-induced licking response in neurogenic phase at 82.74 mg/kg, ip preincubated for 30 mins measured after 5 mins; assay type: functional; parameters: scale not given: the % may be the effect or the level left

Row | Compound | Ratio TD50/ED50 (Mus musculus [1]) | inhibition (Rattus norvegicus) | minimal effective dose (Mus musculus [4]) | ED50 (Mus musculus [5]) | Activity (Mus musculus [6]) | minimal effective dose (Mus musculus [9]) | MTC (Mus musculus [11]) | Time (Mus musculus [14]) | TD50 [15] | Activity (Mus musculus [16]) | Activity (Mus musculus [17]) | minimal effective dose (Mus musculus [24]) | Ratio TD50/ED50 (Mus musculus [26]) | ED50 (Mus musculus [27]) | also measured
1 | CCC1(C)CC(=O)N(CC(=O)N2CCN(c3cccc(C(F)(F)F)c3)CC2)C1=O (stereo unspecified) | 4.06 | 63.5% | 100 mg/kg | 70.1 mg/kg | 46% | 100 mg/kg | 300 mg/kg | 0.5 h | 285 mg/kg | Non-toxic | inactive | – | – | – | Activity (Mus musculus [2]): inactive; ED50 (Mus musculus [3]): 90.3 mg/kg; Activity (Mus musculus [7]): 100%; Time (Mus musculus [8]): 0.5 h; Activity (Mus musculus [10]): 40%; Ratio TD50/ED50 (Mus musculus [12]): 3.15; Activity (Mus musculus [13]): 99%
2 | CCC1(C)CC(=O)N(CC(=O)N2CCN(c3ccc(F)cc3)CC2)C1=O (stereo unspecified) | 2.76 | 32.5% | 100 mg/kg | 69 mg/kg | 61% | – | 300 mg/kg | 0.5 h | 191 mg/kg | Non-toxic | inactive | 100 mg/kg | 1.47 | 130 mg/kg | Activity (Mus musculus [18]): 75%; Activity (Mus musculus [19]): 75%; Activity (Mus musculus [20]): 93%; Activity (Mus musculus [21]): inactive; Activity (Mus musculus [22]): inactive; Activity (Mus musculus [23]): 92%; Activity (Mus musculus [25]): inactive
3 | CC1CC(=O)N(CC(=O)N2CCN(c3cccc(Cl)c3)CC2)C1=O (stereo unspecified) | 3.91 | 28.5% | 100 mg/kg | 82.7 mg/kg | 17% | 300 mg/kg | – | 1 h | 323 mg/kg | Non-toxic | inactive | 100 mg/kg | 8 | 40.3 mg/kg | Activity (Mus musculus [28]): 98%; Activity (Mus musculus [29]): Non-toxic; Activity (Mus musculus [30]): 96%; Activity (Mus musculus [31]): 100%; Activity (Mus musculus [32]): 67%

Source: ChEMBL document CHEMBL3774376, “Synthesis, and anticonvulsant activity of new amides derived from 3-methyl- or 3-ethyl-3-methyl-2,5-dioxo-pyrrolidin-1-yl-acetic acids” (Bioorg Med Chem, 2016)
